Data reported in ChEMBL document CHEMBL1944532, “Synthesis and evaluation of anticancer activity of some novel 6-aryl-2-(p-sulfamylphenyl)-pyridazin-3(2H)-ones” (Eur J Med Chem, 2012).
Active and inactive are the calls of the source. The rule behind the calls is not given here.

What was measured:
[1] = system: EKVX; experiment: Cytotoxicity against human EKVX cells assessed as cell growth at 10 uM after 48 hrs by SRB assay; assay type: functional; conditions: read-out: Activity
How it was run: (§1)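 NCI primary single-dose screen at 10^-5 M against the ~60 human tumour cell line panel. Cells grown in RPMI-1640 with 5% fetal calf serum and 2 mM L-glutamine and pre-incubated 24 h before compound addition. Compound added from DMSO solution with 48 h exposure. Growth read by sulforhodamine B protein staining.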

[2] = system: NCI-H226; experiment: Cytotoxicity against human NCI-H226 cells assessed as cell growth at 10 uM after 48 hrs by SRB assay; assay type: functional; conditions: NCI-H226, 48 h, read-out: Activity
How it was run: (§2)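 NCI primary single-dose screen at 10^-5 M against the full panel of about 60 human tumor cell lines. Cells were in RPMI-1640 with 5% fetal calf serum and 2 mM L-glutamine and preincubated 24 h. Compound was given in DMSO with 48 h exposure. Growth was estimated by sulforhodamine B protein assay.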

[3] = system: COLO 205; experiment: Cytotoxicity against human COLO205 cells assessed as cell growth at 10 uM after 48 hrs by SRB assay; assay type: functional; conditions: COLO 205, 48 h, read-out: Activity; how it was run: as §1
[4] = system: SF-539; experiment: Cytotoxicity against human SF539 cells assessed as cell growth at 10 uM after 48 hrs by SRB assay; assay type: functional; conditions: SF-539, 48 h, read-out: Activity; how it was run: as §2
[5] = system: LOX IMVI; experiment: Cytotoxicity against human LOXIMVI cells assessed as cell growth at 10 uM after 48 hrs by SRB assay; assay type: functional; conditions: read-out: Activity; how it was run: as §2
[6] = system: Malme-3M; experiment: Cytotoxicity against human MALME-3M cells assessed as cell growth at 10 uM after 48 hrs by SRB assay; assay type: functional; conditions: read-out: Activity; how it was run: as §2
[7] = system: M14; experiment: Cytotoxicity against human M14 cells assessed as cell growth at 10 uM after 48 hrs by SRB assay; assay type: functional; conditions: M14, 48 h, read-out: Activity; how it was run: as §2
[8] = system: SK-MEL-28; experiment: Cytotoxicity against human SK-MEL-28 cells assessed as cell growth at 10 uM after 48 hrs by SRB assay; assay type: functional; conditions: SK-MEL-28, 48 h, read-out: Activity
How it was run: (§3)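 NCI primary one-dose screen at 10^-5 M against the full panel of about 60 human tumour cell lines, run to the NCI Drug Evaluation Branch protocol.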

[9] = system: SK-MEL-5; experiment: Cytotoxicity against human SK-MEL-5 cells assessed as cell growth at 10 uM after 48 hrs by SRB assay; assay type: functional; conditions: SK-MEL-5, 48 h, read-out: Activity; how it was run: as §3
[10] = system: A498; experiment: Cytotoxicity against human A498 cells assessed as cell growth at 10 uM after 48 hrs by SRB assay; assay type: functional; conditions: A498, 48 h, read-out: Activity; how it was run: as §1
[11] = system: CCRF-CEM; experiment: Cytotoxicity against human CCRF-CEM cells after 48 hrs by SRB assay; assay type: functional
How it was run: (§4)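 NCI ~60-line panel in RPMI-1640 with 5% fetal calf serum and 2 mM L-glutamine, pre-incubated 24 h. Compound in DMSO tested at five 10-fold concentrations (10^-4 to 10^-8 M) with 48 h continuous exposure. Growth measured by sulforhodamine B protein assay. GI50 (50% net growth inhibition), TGI (total inhibition) and LC50 (50% net cell death) derived from dose-response.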

[12] = system: EKVX; experiment: Cytotoxicity against human EKVX cells after 48 hrs by SRB assay; assay type: functional; how it was run: as §4
[13] = system: NCI-H23; experiment: Cytotoxicity against human NCI-H23 cells after 48 hrs by SRB assay; assay type: functional; conditions: NCI-H23, 48 h
How it was run: (§5)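 NCI five-dose screen on the ~60-line human tumor panel. Cells grown in RPMI-1640 with 5% fetal calf serum and 2 mM L-glutamine, seeded at line-dependent density and preincubated 24 h. Compound added from DMSO at 10-fold dilutions from 10^-4 to 10^-8 M, continuous exposure 48 h. Growth read by sulforhodamine B protein stain. GI50, TGI and LC50 derived per line.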

[14] = system: COLO 205; experiment: Cytotoxicity against human COLO205 cells after 48 hrs by SRB assay; assay type: functional; conditions: COLO 205, 48 h; how it was run: as §4
[15] = system: SF-539; experiment: Cytotoxicity against human SF539 cells after 48 hrs by SRB assay; assay type: functional; conditions: SF-539, 48 h; how it was run: as §5
[16] = system: UACC-62; experiment: Cytotoxicity against human UACC62 cells after 48 hrs by SRB assay; assay type: functional; conditions: UACC-62, 48 h
How it was run: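 NCI 60-cell-line five-dose screen. Cells were grown in 1640 medium with 5% fetal calf serum and 2 mM L-glutamine, with inoculum density set by cell line, and pre-incubated 24 h. Compound in DMSO was added at 10^-4 to 10^-8 M (10-fold steps) with 48 h continuous exposure. Growth was read by SRB protein assay, and GI50, TGI and LC50 were derived from dose-response.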

[17] = system: IGROV-1; experiment: Cytotoxicity against human IGROV1 cells after 48 hrs by SRB assay; assay type: functional; conditions: IGROV-1, 48 h; how it was run: as §4
[18] = system: 786-0; experiment: Cytotoxicity against human 786-0 cells after 48 hrs by SRB assay; assay type: functional; conditions: 786-0, 48 h; how it was run: as §4
[19] = system: A498; experiment: Cytotoxicity against human A498 cells after 48 hrs by SRB assay; assay type: functional; conditions: A498, 48 h; how it was run: as §4
[20] = system: MDA-MB-468; experiment: Cytotoxicity against human MDA-MB-468 cells after 48 hrs by SRB assay; assay type: functional; conditions: MDA-MB-468, 48 h; how it was run: as §5
[21] = Toxicity in ip dosed athymic nude mouse assessed as body weight loss after 2 weeks; assay type: organism-based; conditions: in vivo
How it was run: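 Maximum tolerated dose determination in athymic nude mice. Single ip injection of 400, 200 or 100 mg/kg, one mouse per dose. Compound solubilized in DMSO. Feed and water ad libitum. Mice observed 2 weeks for body weight loss, lethality and other toxicity signs; sacrificed if weight loss exceeds 20%.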

[22] = system: MDA-MB-231; experiment: Antitumor activity against human MDA-MB-231 cells implanted in mouse dosed qd for 4 days by formazan dye-based hollow fiber assay; assay type: functional, organism-based
How it was run: (§6)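 Cells grown inside polyvinylidene fluoride hollow fibers; each line implanted into both intraperitoneal and subcutaneous compartments in mice. Compound given ip at two doses on a QD x 4 schedule. Fibers then recovered and viable cell mass measured by formazan dye conversion. Scored 2 per dose giving ≥50% reduction in viable cell mass (%T/C 50).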

[23] = system: NCI-H23; experiment: Antitumor activity against human NCI-H23 cells implanted in mouse dosed qd for 4 days by formazan dye-based hollow fiber assay; assay type: functional, organism-based; how it was run: as §6
[24] = system: SF-295; experiment: Antitumor activity against human SF295 cells implanted in mouse dosed qd for 4 days by formazan dye-based hollow fiber assay; assay type: functional, organism-based; how it was run: as §6

CCc1ccc(-c2ccc(=O)n(-c3ccc(S(N)(=O)=O)cc3)n2)cc1
growth at 10 µM [1]: 69.1% | growth at 10 µM [2]: 94.1% | growth at 10 µM [3]: 26% | growth at 10 µM [4]: 43.6% | growth at 10 µM [5]: 55.1% | growth at 10 µM [6]: 35.6% | growth at 10 µM [7]: 17.7% | growth at 10 µM [8]: 49.4% | growth at 10 µM [9]: 12.9% | growth at 10 µM [10]: 40.3% | LC50 [11]: > 100 µM | GI50 ([11]; read-out: GI50): 0.786 µM | GI50 ([11]; read-out: pGI50 (converted)): 0.794 µM | TGI ([11]; read-out: pTGI): > 100 µM | LC50 (50% net cell death) [12]: > 100 µM | GI50 ([12]; read-out: GI50): 2.79 µM | GI50 ([12]; read-out: pGI50 (converted)): 2.82 µM | TGI ([12]; read-out: pTGI): > 100 µM | LC50 [13]: > 100 µM | GI50 ([13]; read-out: GI50): 16.9 µM | GI50 ([13]; read-out: pGI50 (converted)): 17 µM | TGI ([13]; read-out: pTGI): > 100 µM | LC50 [14]: > 100 µM | GI50 ([14]; read-out: GI50): 0.976 µM | GI50 ([14]; read-out: pGI50 (converted)): 0.977 µM | TGI ([14]; read-out: pTGI (converted)): 30.9 µM | LC50 [15]: > 100 µM | GI50 ([15]; read-out: GI50): 1.84 µM | GI50 ([15]; read-out: pGI50 (converted)): 1.82 µM | TGI ([15]; read-out: pTGI (converted)): 22.9 µM | LC50 [16]: > 100 µM | GI50 ([16]; read-out: GI50): 0.724 µM | GI50 ([16]; read-out: pGI50 (converted)): 0.724 µM | TGI ([16]; read-out: pTGI): > 100 µM | LC50 [17]: > 100 µM | GI50 ([17]; read-out: GI50): 3.81 µM | GI50 ([17]; read-out: pGI50 (converted)): 3.8 µM | TGI ([17]; read-out: pTGI): > 100 µM | LC50 (50% net cell kill) [18]: > 100 µM | GI50 ([18]; read-out: GI50): 10.2 µM | GI50 ([18]; read-out: pGI50 (converted)): 10.2 µM | TGI ([18]; read-out: pTGI (converted)): 63.1 µM | LC50 [19]: > 100 µM | GI50 ([19]; read-out: GI50): 1.97 µM | GI50 ([19]; read-out: pGI50 (converted)): 1.95 µM | TGI ([19]; read-out: pTGI (converted)): 38 µM | LC50 [20]: > 100 µM | GI50 ([20]; read-out: GI50): 3.18 µM | GI50 ([20]; read-out: pGI50 (converted)): 3.16 µM | TGI ([20]; read-out: pTGI): > 100 µM | MTD at 336 h [21]: 400 mg/kg | Activity [22]: inactive | Activity [23]: inactive | Activity [24]: inactive
